One data set deals with diseased vessel sections. Further details: species or system mouse. The settings on record: 200nM, 24h, 4°C. In a few lines: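 Vessel sections incubated with rhodamine-labelled tropoelastin-binding peptide (200nM solution) for 24h at 4°C, then counterstained for nuclei with Hoechst (1:3000, 15 min, room temperature). Kept shielded from light throughout and mounted in Mowiol medium containing 2.5% DABCO. Read-out by fluorescent microscopy.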

In the next data set the target is T1, tropoelastin (Homo sapiens, UniProt P15502).
T1 sequence (P15502 27-786): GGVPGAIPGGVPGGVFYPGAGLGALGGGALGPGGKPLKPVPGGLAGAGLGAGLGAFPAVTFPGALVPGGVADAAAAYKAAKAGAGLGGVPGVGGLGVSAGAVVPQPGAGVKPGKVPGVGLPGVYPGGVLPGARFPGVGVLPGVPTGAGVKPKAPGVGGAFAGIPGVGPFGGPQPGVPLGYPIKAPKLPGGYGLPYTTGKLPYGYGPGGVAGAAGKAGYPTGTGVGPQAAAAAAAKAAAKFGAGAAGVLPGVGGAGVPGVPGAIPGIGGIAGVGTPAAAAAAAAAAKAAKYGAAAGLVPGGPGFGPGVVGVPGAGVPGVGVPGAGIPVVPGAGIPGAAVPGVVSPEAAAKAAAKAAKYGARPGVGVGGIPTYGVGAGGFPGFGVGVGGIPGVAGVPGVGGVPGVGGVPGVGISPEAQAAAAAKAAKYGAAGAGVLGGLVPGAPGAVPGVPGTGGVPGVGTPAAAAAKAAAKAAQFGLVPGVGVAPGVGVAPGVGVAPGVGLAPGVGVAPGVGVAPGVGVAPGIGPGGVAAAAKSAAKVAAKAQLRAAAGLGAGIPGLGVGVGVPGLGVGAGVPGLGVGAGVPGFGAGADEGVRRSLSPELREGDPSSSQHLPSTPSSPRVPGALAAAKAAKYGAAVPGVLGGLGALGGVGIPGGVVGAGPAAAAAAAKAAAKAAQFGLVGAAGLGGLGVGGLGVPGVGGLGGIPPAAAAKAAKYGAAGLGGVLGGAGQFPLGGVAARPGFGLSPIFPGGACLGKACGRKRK
In kind it is binding.

In data set [1] the test system is tropoelastin, mature elastin, collagen I, fibronectin, human serum albumin. In kind it is binding. As to conditions: Eu-labelled probes, in vitro.
In data set [2] the test system is vessel wall tropoelastin of ApoE^-/- mice. As to conditions: 2016 h.
Data set [3] shares this test system. The settings on record: feed or water, 40 mg/kg, 2016 h.
The format of data set [4] is in vivo. As to conditions: biodistribution of ^64Cu-labeled probes.
For data set [5] the following is noted: 20MHz, 37°C; cited from earlier work.
The conditions of data set [6]: tissue and species not stated; cited from earlier work.

Residues, ends and D or L forms follow the SMILES beside them. No end group written: not given here. *: point of attachment. DOTA = O=C(O)CN1CCN(CC(=O)O)CCN(CC(=O)*)CCN(CC(=O)O)CC1

With VVGSPSAQDEASPLS, in the data set with diseased vessel sections, the “fluorescent signal in tropoelastin-rich areas of diseased vessels” value is listed as “fluorescent signal”. Turning to `CC(C)[C@H](NC(=O)[C@H](Cc1c[nH]cn1)NC(=O)[C@H](CC(=O)O)NC(=O)[C@@H]1CCCN1C(=O)[C@H](Cc1ccc(O)cc1)NC(=O)[C@@H](N)CCCCNC(=O)CN1CCN(CC(=O)O)CCN(CC(=O)O)CCN(CC(=O)O)CC1)C(=O)N[C@@H](CCC(N)=O)C(=O)N[C@@H](Cc1ccc(O)cc1)C(=O)N[C@H](C(=O)N[C@@H](Cc1c[nH]cn1)C(=O)N[C@@H](Cc1ccc(O)cc1)C(=O)O)[C@@H](C)O` [K(Eu-DOTA)-YPDH] (H-K(DOTA)YPDHVQYTHY-OH), the binding to tropoelastin on tropoelastin is 84± 4%. Also, the “selectivity towards tropoelastin compared with collagen I, fibronectin and HSA” value in data set [1] is listed as “high selectivity”.

Regarding `CC[C@H](C)C(=O)O[C@H]1C[C@H](O)C=C2C=C[C@H](C)[C@H](CC[C@@H](O)C[C@@H](O)CC(=O)O)[C@H]21` [statin, pravastatin], the “vessel wall tropoelastin concentration (western blotting)” value in data set [2] came out at 1.17±0.09 mg/gr tissue. Moreover, in data set [3], the “% tropoelastin (immunopositive area/vessel wall area)” value was determined as 11.41±0.35%. `CC(C)C[C@H](NC(=O)[C@@H]1CCCN1C(=O)[C@H](CO)NC(=O)[C@H](C)NC(=O)[C@H](CCC(=O)O)NC(=O)[C@H](CC(=O)O)NC(=O)[C@H](CCC(N)=O)NC(=O)[C@H](C)NC(=O)[C@H](CO)NC(=O)[C@@H]1CCCN1C(=O)[C@H](CO)NC(=O)CNC(=O)[C@@H](NC(=O)[C@@H](NC(=O)CN1CCN(CC(=O)O)CCN(CC(=O)O)CCN(CC(=O)O)CC1)C(C)C)C(C)C)C(=O)N[C@@H](CO)C(=O)O` [(Eu-DOTA)-VVGS] ({DOTA}-VVGSPSAQDEASPLS-OH) returned a binding to tropoelastin on tropoelastin of 64±7%. For the same molecule, the “selectivity towards tropoelastin compared with collagen I, fibronectin and HSA” value in data set [1] is “high selectivity”.

Take `CC(C)[C@H](NC(=O)[C@H](Cc1c[nH]cn1)NC(=O)[C@H](CC(=O)O)NC(=O)[C@@H]1CCCN1C(=O)[C@H](Cc1ccc(O)cc1)NC(=O)[C@@H](N)CCCCNC(=O)CN1CCN(CC(=O)O)CCN(CC(=O)O)CCN(CC(=O)O)CC1)C(=O)N[C@@H](CCC(N)=O)C(=O)N[C@@H](Cc1ccc(O)cc1)C(=O)N[C@H](C(=O)N[C@@H](Cc1c[nH]cn1)C(=O)N[C@@H](Cc1ccc(O)cc1)C(=O)O)[C@@H](C)O` [K(^64Cu-DOTA)-YPDH, metal not drawn] (H-K(DOTA)YPDHVQYTHY-OH): the liver uptake entry in data set [4] is on record as “some liver uptake”. `O=C([O-])CN(CCN(CC(=O)[O-])CC(=O)O)CCN(CC(=O)[O-])CC(=O)O.[Gd+3]` [Gd-DTPA]: the “relaxivity r1” value in data set [5] was 4.02 mM⁻¹ s⁻¹. “{DOTA}-VVGSPSAQDEASPLS [(^64Cu –DOTA)-VVGS]”: the uptake in data set [6] is reported as 7.2 %ID/g.

The values above are taken from article PMC6130848 (Circulation. Cardiovascular imaging, 2018).
